Measurements from ChEMBL document CHEMBL1151889, “4,4-Dimethyl-1,2,3,4-tetrahydroquinoline-based PPARalpha/gamma agonists. Part. II: Synthesis and pharmacological evaluation of oxime and acidic head group structural variations” (Bioorg Med Chem Lett, 2009).

How the values were obtained:
[1] = target: T1, Peroxisome proliferator-activated receptor gamma (Homo sapiens, UniProt P37231); assay: Displacement of [3H]rosiglitazone from human PPARgamma receptor
T1 sequence (P37231 whole entry): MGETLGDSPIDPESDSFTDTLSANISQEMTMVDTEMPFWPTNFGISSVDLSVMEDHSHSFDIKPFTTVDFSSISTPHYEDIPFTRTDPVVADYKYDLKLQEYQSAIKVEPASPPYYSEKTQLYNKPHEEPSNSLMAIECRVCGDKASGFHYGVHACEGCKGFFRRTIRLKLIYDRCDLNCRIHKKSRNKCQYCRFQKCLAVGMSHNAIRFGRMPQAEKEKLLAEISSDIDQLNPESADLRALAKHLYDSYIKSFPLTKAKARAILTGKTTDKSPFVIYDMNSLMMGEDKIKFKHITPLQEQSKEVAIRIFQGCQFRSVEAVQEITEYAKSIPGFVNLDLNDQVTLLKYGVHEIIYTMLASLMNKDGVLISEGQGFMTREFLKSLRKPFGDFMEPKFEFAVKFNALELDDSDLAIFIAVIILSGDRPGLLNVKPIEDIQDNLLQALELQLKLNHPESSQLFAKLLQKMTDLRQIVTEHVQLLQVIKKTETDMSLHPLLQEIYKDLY

[2] = target: T1, Peroxisome proliferator-activated receptor gamma; assay: Agonist activity at human PPARgamma by Gal4 transactivation assay; format: functional
[3] = target: T2, Peroxisome proliferator-activated receptor alpha (Homo sapiens, UniProt Q07869); assay: Agonist activity at human PPARalpha by Gal4 transactivation assay; format: functional
T2 sequence (Q07869 whole entry): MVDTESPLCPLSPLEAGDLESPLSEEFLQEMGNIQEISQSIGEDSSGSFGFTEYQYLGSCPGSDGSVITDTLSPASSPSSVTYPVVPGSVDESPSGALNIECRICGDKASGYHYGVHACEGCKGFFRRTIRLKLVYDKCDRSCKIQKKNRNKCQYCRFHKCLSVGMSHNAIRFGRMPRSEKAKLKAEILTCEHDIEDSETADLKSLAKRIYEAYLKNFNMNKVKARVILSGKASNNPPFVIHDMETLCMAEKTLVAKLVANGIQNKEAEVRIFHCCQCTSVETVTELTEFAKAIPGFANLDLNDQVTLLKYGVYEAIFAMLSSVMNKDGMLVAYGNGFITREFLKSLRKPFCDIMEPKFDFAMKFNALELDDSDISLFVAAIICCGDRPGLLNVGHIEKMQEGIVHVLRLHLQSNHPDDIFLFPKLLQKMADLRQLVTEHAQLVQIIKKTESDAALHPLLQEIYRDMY

Caco-2 = assay: Absorption in human Caco-2 cells; format: ADME, cell-based; parameters: concentration or dose not given beside the values
Liver microsomes [4] = assay: Metabolic stability in human hepatocyte microsomes; format: ADME, Microsome
Liver microsomes [5] = assay: Metabolic stability in rat hepatocyte microsomes; format: ADME, Microsome
[6] = target: T3, Peroxisome proliferator-activated receptor alpha (Homo sapiens) (UniProt Q07869); assay: Agonist activity at human PPARalpha at transactivation EC50 by Gal4 transactivation assay relative to at 10 uM WY-14643
T3 sequence (whole entry): T2 sequence (Q07869 whole entry)

Mus musculus [7] = assay: Lipid lowering effect in po dosed C57BL/6J ob/ob mouse assessed as triglyceride level relative to untreated control; format: functional
Outline: (§1)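 Male C57BL/6J ob/ob mice (n = 8–12 per dose) were gavaged with 3 mg/kg daily for four days in 1% hydroxyethyl cellulose (2.5 ml/kg). On day five, heparinized retro-orbital plasma was collected under CO₂ anaesthesia. Plasma level was expressed as percent change from the mean of vehicle-treated mice. Groups were compared by ANOVA and one-tailed Dunnett's test.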

Mus musculus [8] = assay: Glucose lowering effect in po dosed C57BL/6J ob/ob mouse assessed as insulin level relative to untreated control; format: functional; outline: as §1
Mus musculus [9] = assay: Effect on bodyweight in po dosed C57BL/6J ob/ob mouse assessed as body weight gain relative to untreated control; format: functional
Outline: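 Male C57BL/6J ob/ob mice (n = 8–12 per dose) were randomized on glycemia and gavaged with 3 mg/kg daily for four days, between 3 and 5 pm, as a suspension in 1% hydroxyethyl cellulose (2.5 ml/kg). Body weight gain was each mouse's end-of-study minus starting weight. Groups were compared with control by ANOVA and one-tailed Dunnett's test.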

Ki [1] | EC50 ([2]; read-out: EC50) | EC50 ([3]; read-out: EC50) | Activity (Caco-2) | Stability (Liver microsomes [4]) | Stability (Liver microsomes [5]) | Activity [6] | EC50 [2] | EC50 [3] | Compound | Activity (Mus musculus [7]) | Activity (Mus musculus [8]) | Activity (Mus musculus [9])
54.2 nM | 13 nM | 73 nM | 95% | 47% | 20% | 152% | – | – | C=CCO/N=C(\c1ccccc1)c1ccc2c(c1)C(C)(C)CCN2CCOc1ccc(C[C@H](OCC)C(=O)O)cc1 | – | – | –
54 nM | 14 nM | 10000 nM | 22% | – | – | 11% | – | – | CO/N=C(\c1ccccc1)c1ccc2c(c1)C(C)(C)CCN2CCOc1ccc(C[C@H](Nc2ccccc2C(=O)c2ccccc2)C(=O)O)cc1 | – | – | –
> 10000 nM | – | – | – | – | – | – | Not Active | Not Active | CO/N=C(\c1ccccc1)c1ccc2c(c1)C(C)(C)CCN2CCOc1ccc(C[C@H](OC(C)=O)C(=O)O)cc1 | – | – | –
– | – | – | 100% | 21% | 45% | – | – | – | CN(CCOc1ccc(CC2SC(=O)NC2=O)cc1)c1ccccn1 (stereo unspecified) [ROSIGLITAZONE] | -56% | -55% | 0.56%
– | – | – | 78% | 100% | 97% | – | – | – | CCO[C@@H](Cc1ccc(OCCc2ccc(OS(C)(=O)=O)cc2)cc1)C(=O)O [TESAGLITAZAR] | -60% | -94% | 1.9%
33 nM | 125 nM | 1000 nM | 100% | 27% | 18% | 50% | – | – | CO/N=C(\c1ccccc1)c1ccc2c(c1)C(C)(C)CCN2CCOc1ccc(C[C@H](OCC(F)(F)F)C(=O)O)cc1 | 9% | -17% | 304%

Second part, the molecule before the results:

Compound | Ki [1] | EC50 ([2]; read-out: EC50) | EC50 ([3]; read-out: EC50) | Activity (Caco-2) | Stability (Liver microsomes [4]) | Stability (Liver microsomes [5]) | Activity [6] | EC50 [2] | EC50 [3] | Activity (Mus musculus [7]) | Activity (Mus musculus [8]) | Activity (Mus musculus [9])
CCO[C@@H](Cc1ccc(OCCN2CCC(C)(C)c3cc(/C(=N/OCc4ccccc4)c4ccccc4)ccc32)cc1)C(=O)O | 18.4 nM | 7 nM | 34 nM | 90% | 59% | 35% | 137% | – | – | -27% | 51% | 0.23%
CCOC(=O)N(CC(=O)O)Cc1ccc(OCCN2CCC(C)(C)c3cc(/C(=N/OC)c4ccccc4)ccc32)cc1 | > 10000 nM | 10000 nM | – | – | – | – | – | – | Not Active | – | – | –
CCO[C@@H](Cc1ccc(OCCN2CCC(C)(C)c3cc(/C(=N/OCC4CC4)c4ccccc4)ccc32)cc1)C(=O)O | 254 nM | 7.52 nM | 9 nM | 93% | 84% | 32% | 145% | – | – | -2% | -2% | 107%
CCO[C@@H](Cc1ccc(OCCN2CCC(C)(C)c3cc(/C(=N/OC)c4ccccc4)ccc32)cc1)C(=O)O | – | – | – | 100% | 0% | 0% | – | – | – | -5% | -20% | -33%
